Test results: ChEMBL document CHEMBL4033788, “Novel Ligustrazine-Based Analogs of Piperlongumine Potently Suppress Proliferation and Metastasis of Colorectal Cancer Cells in Vitro and in Vivo” (J Med Chem, 2018)
The source made the active and inactive calls. The calls are words filed in the database; no cut-off is given here.

How the values were obtained:
[1] = biological target: T1, Catenin beta-1 (Homo sapiens) (UniProt P35222); test: Inhibition of TGF-beta1-regulated increase in nuclear beta-catenin in human HCT116 cells at 2 to 50 nM after 48 hrs by Western blot analysis; format: cell-based
T1 sequence (whole entry): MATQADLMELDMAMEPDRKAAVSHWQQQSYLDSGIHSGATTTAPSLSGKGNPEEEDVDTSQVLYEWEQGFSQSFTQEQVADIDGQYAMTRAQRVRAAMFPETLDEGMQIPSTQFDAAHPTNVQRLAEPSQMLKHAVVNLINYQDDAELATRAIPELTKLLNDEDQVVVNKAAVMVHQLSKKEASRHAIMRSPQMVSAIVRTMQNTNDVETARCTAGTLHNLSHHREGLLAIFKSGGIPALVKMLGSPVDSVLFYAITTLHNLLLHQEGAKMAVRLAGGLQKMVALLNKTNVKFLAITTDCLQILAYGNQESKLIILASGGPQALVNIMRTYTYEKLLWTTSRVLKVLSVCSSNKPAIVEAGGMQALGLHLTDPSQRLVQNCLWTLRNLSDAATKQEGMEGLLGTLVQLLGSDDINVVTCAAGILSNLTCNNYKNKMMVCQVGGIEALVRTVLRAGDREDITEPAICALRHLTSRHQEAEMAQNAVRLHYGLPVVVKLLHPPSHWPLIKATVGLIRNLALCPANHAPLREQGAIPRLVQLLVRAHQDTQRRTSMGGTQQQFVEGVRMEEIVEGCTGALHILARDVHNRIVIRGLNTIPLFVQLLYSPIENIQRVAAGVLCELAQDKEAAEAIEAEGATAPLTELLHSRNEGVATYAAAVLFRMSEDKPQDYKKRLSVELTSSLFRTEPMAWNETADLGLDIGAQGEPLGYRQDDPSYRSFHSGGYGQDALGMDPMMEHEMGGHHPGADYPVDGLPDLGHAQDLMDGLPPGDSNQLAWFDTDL
Outline: (§1)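 Cytoplasmic and nuclear β-catenin were measured by Western blot in HCT-116 cells given TGF-β1 (10 ng/mL) for 48 h, with or without compound, against 0.1% DMSO vehicle. Lysates (20 μg/lane) were run on 7.5% gels and transferred to PVDF, with Lamin A among the antibodies used. Blots were read by ECL and densitometry, n = 3 independent experiments.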

HCT-116 [2] = test: Inhibition of TGF-beta1-induced increase in expression levels of snail protein in human HCT116 cells after 48 hrs by Western blot analysis; format: functional, cell-based
Outline: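 HCT-116 cells (1 × 10^6/well, plated overnight) were exposed to TGF-β1 (10 ng/mL) for 48 h, with or without test compound; vehicle was 0.1% DMSO. Lysates (20 μg/lane) were run on 7.5% SDS-PAGE and blotted to PVDF, with primary antibody overnight at 4 °C and HRP/ECL detection. Band densities were normalised to β-actin across three independent experiments.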

Mus musculus [3] = test: Acute toxicity in ICR mouse assessed as mortality at 400 mg/kg, ip administered for 14 days; format: organism-based; conditions: in vivo, 336 h
[4] = Acute toxicity in ICR mouse assessed as survival rate at 150 mg/kg, ip administered for 14 days relative to control; format: organism-based; conditions: in vivo
Mus musculus [5] = test: Nephrotoxicity in BALB/c nude mouse xenografted with human HCT116 cells at 2.5 to 5 mg/kg, ip administered for 21 consecutive days; format: toxicity, organism-based; conditions: in vivo
Outline: (§2)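 Male BALB/c nude mice (3−5 weeks) inoculated sc with 1 × 10^7 HCT-116 cells; at tumour volume about 75 mm3 randomized (n = 8 per group) and dosed ip daily at 2.5 or 5 mg/kg for 21 consecutive days. Body weights monitored; liver, kidney, lung and heart inspected for size and morphology at sacrifice.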

Mus musculus [6] = test: Toxicity in BALB/c nude mouse xenografted with human HCT116 cells assessed as abnormality in lung at 2.5 to 5 mg/kg, ip administered for 21 consecutive days; format: organism-based; conditions: in vivo; outline: as §2
HCT-116 [7] = test: Induction of ROS accumulation in human HCT116 cells at 1 to 10 uM up to 3 hrs by DCFH-DA staining-based fluorescence spectrometric analysis; format: functional, cell-based
Outline: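 HCT-116 and CCD-841 cells treated in triplicate at 1, 5 and 10 μM for 1, 2 and 3 h. Intracellular ROS stained with DCFH-DA and fluorescence read on a microplate reader. Values expressed relative to DMSO control, from three separate experiments.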

[8] = Acute toxicity in ICR mouse assessed as survival rate at 100 mg/kg, ip administered for 14 days relative to control; format: organism-based; conditions: in vivo
[9] = Acute toxicity in ICR mouse assessed as survival rate at 400 mg/kg, ip administered for 14 days relative to control; format: organism-based; conditions: in vivo
HCT-116 [10] = test: Antimetastatic activity against human HCT116 cells xenografted in BALB/c nude mouse model assessed as reduction in lung metastatic tumor at 2 to 4 mg/kg, ip administered thrice a week for 6 consecutive weeks by H and E staining-based assay; format: functional, organism-based
Outline: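 BALB/c nude mice received HCT-116 cells into the tail vein, then were randomized and dosed intraperitoneally (1, 2 or 4 mg/kg) three times weekly. Body weight recorded weekly. Lungs sectioned (4 μm), H&E stained, and nodule number and area scored blinded in three sections per mouse. Nodule counts n = 4–6 per group.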

HCT-116 [11] = test: Antitumor activity against human HCT116 cells xenografted in BALB/c nude mouse assessed as reduction in tumor size at 2.5 to 5 mg/kg, ip administered daily for 21 consecutive days; format: functional, organism-based
Outline: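 Male BALB/c nude mice, 3–5 weeks old, inoculated subcutaneously with 1 × 10^7 HCT-116 cells. At about 75 mm³ tumor volume, randomized (n = 8/group) and dosed intraperitoneally daily. Volume by caliper as d² × D/2. At the end, tumors excised and weighed; inhibition = (Wcontrol − Wtreated)/Wcontrol × 100%.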

HCT-116 [12] = test: Antiproliferative activity against human HCT116 cells at 8 uM after 72 hrs by MTT assay; format: functional, cell-based
Outline: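 HCT-116 cells pretreated with or without GSH (10 mM) for 1 h, washed, then treated for 72 h. Viability measured by MTT and inhibitory rates calculated. Mean ± SD of three independent experiments.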

[13] = biological target: T1, Catenin beta-1 (Homo sapiens); test: Inhibition of TGF-beta1-regulated increase in nuclear beta-catenin in human HCT116 cells at 50 nM after 48 hrs by Western blot analysis; format: cell-based; outline: as §1
K562 = test: Antiproliferative activity against human K562 cells after 72 hrs in presence of ligustrazine by MTT assay; format: functional, cell-based; conditions: K562, 72 h
Outline: (§3)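 Cells grown in RPMI 1640 with 10% FBS in 96-well plates overnight, then exposed to test agents in triplicate for 72 h. MTT (5 mg/mL stock) added for the last 4 h, formazan dissolved in DMSO, absorbance read at 570 nm. Inhibition = (1 − OD treated/OD control) × 100%.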

U-87 MG = test: Antiproliferative activity against human U87MG cells after 72 hrs in presence of ligustrazine by MTT assay; format: functional, cell-based, U-87MG ATCC; outline: as §3
HCT-116 [14] = test: Antiinvasive activity in human HCT116 cells assessed as inhibition of TGF-beta1-induced cell invasion at 50 nM after 48 hrs by crystal violet staining-based assay; format: functional
Outline: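 Transwell invasion. HCT-116 cells (2.5 × 10^5/well) seeded on matrigel-coated chambers, with TGF-β1 (10 ng/mL) and test agents (2, 10, 50 nM) in the lower chamber for 48 h. Invaded cells stained with crystal violet and counted. Three independent experiments.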

**Q.** Which inhibition [1] does the source give for `Cc1nc(C)c(/C=C/C(=O)N2CCC=C(Cl)C2=O)nc1C` here?
**A.** Active

**Q.** And the inhibition (HCT-116 [2])?
**A.** Dose-dependent effect

**Q.** And the Activity (Mus musculus [3])?
**A.** Toxic

**Q.** What about the survival at 336 h [4] of the same compound?
**A.** 40%

**Q.** And the Activity (Mus musculus [5])?
**A.** Non-Toxic

**Q.** What about the Activity (Mus musculus [6]) of the same compound?
**A.** Non-Toxic

**Q.** What about the Activity (HCT-116 [7]) of the same compound?
**A.** Active

**Q.** And the survival at 336 h [8]?
**A.** 80%

**Q.** And the survival at 336 h [9]?
**A.** 0%

**Q.** And the Activity (HCT-116 [10])?
**A.** Active

**Q.** And the Activity (HCT-116 [11])?
**A.** Active

**Q.** Which Activity (HCT-116 [12]) does the source give for `COc1cc(/C=C/C(=O)N2CCC=CC2=O)cc(OC)c1OC` [PIPLARTINE] here?
**A.** Active

**Q.** And the inhibition [13]?
**A.** Active

**Q.** And the IC50 (K562)?
**A.** 5.09 µM

**Q.** What about the IC50 (U-87 MG) of the same compound?
**A.** 16.1 µM

**Q.** And the Activity (HCT-116 [14])?
**A.** Active
